Laboratory results reported in ChEMBL document CHEMBL3739255, “Novel Series of Dihydropyridinone P2X7 Receptor Antagonists” (J Med Chem, 2015).

Columns and labels:
[1] = target: Calcitonin gene-related peptide type 1 receptor (Homo sapiens) (UniProt Q16602); assay: Inhibition of human CGRP receptor at 10 uM by radioligand binding assay
Summary of the method: (§1)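 Commercial receptor scan across a 78-target panel, with percent inhibition measured at a test concentration of 10 uM.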

[2] = target: Vasopressin V1a receptor (Homo sapiens) (UniProt P37288); assay: Inhibition of human vasopressin V1a receptor at 10 uM by radioligand binding assay
Summary of the method: (§2)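 Outsourced broad receptor-screening panel of 78 targets, each tested at a single 10 uM concentration; read-out is percent inhibition. Detailed conditions are given only in the Supporting Information.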

[3] = target: Kappa-type opioid receptor (Rattus norvegicus) (UniProt P34975); assay: Inhibition of rat kappa opioid receptor at 10 uM by radioligand binding assay
Summary of the method: (§3)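 Single-concentration screen at 10 uM in a commercial 78-receptor panel run by CEREP; results are given as % inhibition.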

[4] = target: Tumor necrosis factor receptor superfamily member 1A (Homo sapiens) (UniProt P19438); assay: Inhibition of human TNFalpha receptor at 10 uM by radioligand binding assay; summary of the method: as §2
[5] = target: 5-hydroxytryptamine receptor 6 (Homo sapiens) (UniProt P50406); assay: Inhibition of human 5-HT6 receptor at 10 uM by radioligand binding assay; summary of the method: as §1
[6] = target: Sodium-dependent serotonin transporter (Homo sapiens) (UniProt P31645); assay: Inhibition of human 5-HT transporter at 10 uM; summary of the method: as §1
[7] = target: Adrenergic receptor alpha-2 (Rattus norvegicus) (UniProt P22086+P19328+P22909); assay: Inhibition of rat alpha2-adrenoceptor at 10 uM; summary of the method: as §2
P2X purinoceptor 7 [8] = target: T1, P2X purinoceptor 7 (Homo sapiens, UniProt Q99572); assay: Antagonist activity at human P2X7R expressed in BzATP-stimulated human 1321N1 cells incubated for 20 mins followed by BzATP stimulation measured every 1 sec for 60 secs followed by 3 sec intervals for 4 mins by FLIPR Ca2+ assay in presence of ionomycin; type: cell-based
T1 sequence (Q99572 whole entry): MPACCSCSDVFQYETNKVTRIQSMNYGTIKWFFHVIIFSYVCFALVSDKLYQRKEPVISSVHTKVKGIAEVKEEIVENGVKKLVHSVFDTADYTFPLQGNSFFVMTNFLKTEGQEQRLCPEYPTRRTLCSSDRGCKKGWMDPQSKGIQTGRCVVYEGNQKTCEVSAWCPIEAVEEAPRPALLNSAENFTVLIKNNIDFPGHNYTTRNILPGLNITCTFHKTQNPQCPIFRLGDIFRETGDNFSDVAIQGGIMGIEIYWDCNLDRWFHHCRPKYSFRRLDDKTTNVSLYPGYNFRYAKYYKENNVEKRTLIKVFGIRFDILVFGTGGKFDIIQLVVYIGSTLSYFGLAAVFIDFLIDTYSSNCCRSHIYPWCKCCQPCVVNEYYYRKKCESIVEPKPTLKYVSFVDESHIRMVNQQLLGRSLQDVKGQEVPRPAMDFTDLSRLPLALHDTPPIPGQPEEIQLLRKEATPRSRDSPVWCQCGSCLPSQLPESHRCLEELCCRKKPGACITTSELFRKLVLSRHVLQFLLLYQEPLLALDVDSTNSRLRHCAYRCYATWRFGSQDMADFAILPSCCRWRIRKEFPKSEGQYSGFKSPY
Summary of the method: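 1321N1 cells stably expressing human P2X7R, stimulated with BzATP; calcium flux read on FLIPR. IC50 is the mean of n ≥ 2 runs, each including a positive control.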

[9] = target: Thromboxane A2 receptor (Homo sapiens) (UniProt P21731); assay: Inhibition of human TP prostanoid receptor at 10 uM by radioligand binding assay; summary of the method: as §2
[10] = target: D(3) dopamine receptor (Homo sapiens) (UniProt P35462); assay: Inhibition of human dopamine D3 receptor at 10 uM; summary of the method: as §2
[11] = target: Sodium-dependent noradrenaline transporter (Homo sapiens) (UniProt P23975); assay: Inhibition of human norepinephrine transporter at 10 uM; summary of the method: as §2
[12] = target: 5-hydroxytryptamine receptor 3A (Homo sapiens) (UniProt P46098); assay: Inhibition of human 5-HT3 receptor at 10 uM; summary of the method: as §1
Rattus norvegicus [13] = organism: Rattus norvegicus; assay: Inhibition of rat P2Y purinoceptor at 10 uM by radioligand binding assay; summary of the method: as §2
[14] = target: Neurotensin receptor type 1 (Homo sapiens) (UniProt P30989); assay: Inhibition of human neurotensin 1 receptor at 10 uM by radioligand binding assay; summary of the method: as §2
[15] = target: Pituitary adenylate cyclase-activating polypeptide type I receptor (Homo sapiens) (UniProt P41586); assay: Inhibition of human PAC1 at 10 uM by radioligand binding assay; summary of the method: as §1
[16] = Binding affinity to Cytochrome P450 in human liver microsomes at 10 uM incubated for 30 mins; type: ADME; conditions: 0.5 h
Summary of the method: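 Covalent binding in rat and human liver microsomes, run both without and with NADPH.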

P2X purinoceptor 2 = P2X purinoceptor 2 (Homo sapiens, UniProt Q9UBL9); assay: Inhibition of P2X2R (unknown origin)
Summary of the method: (§4)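 Selectivity at other P2X receptor subtypes, read as IC50 in a FLIPR Ca2+ flux assay.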

Liver microsome = assay: Drug metabolism in rat liver microsomes assessed as GSH adduct UV peak area at 20 uM preincubated for 5 mins followed by NADPH addition measured after 60 mins by LC/MS/MS analysis relative to total area of GSH adduct, other metabolites, parent compound; type: ADME; conditions: 1 h, BLD = below limit of detection
P2X purinoceptor 4 = P2X purinoceptor 4 (Homo sapiens, UniProt Q99571); assay: Inhibition of P2X4R (unknown origin); summary of the method: as §4
[17] = target: Substance-P receptor (Homo sapiens) (UniProt P25103); assay: Inhibition of human NK1 receptor at 10 uM by radioligand binding assay; summary of the method: as §1
Rattus norvegicus [18] = organism: Rattus norvegicus; assay: Inhibition of rat L-type calcium channel verapamil binding site at 10 uM; summary of the method: as §2
P2X purinoceptor 7 [19] = target: P2X purinoceptor 7 (Rattus norvegicus, UniProt Q64663); assay: Antagonist activity at rat P2X7R expressed in BzATP-stimulated HEK293 cells incubated for 20 mins followed by BzATP stimulation measured every 1 sec for 60 secs followed by 3 sec intervals for 4 mins by FLIPR Ca2+ assay in presence of ionomycin; type: cell-based
Rattus norvegicus [20] = organism: Rattus norvegicus; assay: Inhibition of rat Voltage-gated potassium channel at 10 uM; summary of the method: as §2
[21] = target: Neuropeptide Y receptor type 1 (Homo sapiens) (UniProt P25929); assay: Inhibition of human neuropeptide Y1 receptor at 10 uM by radioligand binding assay; summary of the method: as §2
[22] = target: Beta-2 adrenergic receptor (Homo sapiens) (UniProt P07550); assay: Inhibition of human beta2-adrenoceptor at 10 uM by radioligand binding assay; summary of the method: as §2
[23] = target: Glucocorticoid receptor (Homo sapiens) (UniProt P04150); assay: Inhibition of human glucocorticoid receptor at 10 uM by radioligand binding assay; summary of the method: as §2
[24] = target: Nociceptin receptor (Homo sapiens) (UniProt P41146); assay: Inhibition of human ORL1 receptor at 10 uM by radioligand binding assay; summary of the method: as §1
Rattus norvegicus [25] = organism: Rattus norvegicus; assay: Inhibition of rat sigma receptor at 10 uM; summary of the method: as §3
[26] = Oral bioavailability in rat at 2 mg/kg administered as single dose; type: ADME, organism-based; conditions: in vivo
Summary of the method: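 Rats given a single dose, iv 0.5 mg/kg or po 2 mg/kg, with n ≥ 2 per time point. Bioavailability is derived from the po and iv exposures. Vdss is reported in L/kg.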

Sequence of Calcitonin gene-related peptide type 1 receptor (Homo sapiens) (Q16602 whole entry): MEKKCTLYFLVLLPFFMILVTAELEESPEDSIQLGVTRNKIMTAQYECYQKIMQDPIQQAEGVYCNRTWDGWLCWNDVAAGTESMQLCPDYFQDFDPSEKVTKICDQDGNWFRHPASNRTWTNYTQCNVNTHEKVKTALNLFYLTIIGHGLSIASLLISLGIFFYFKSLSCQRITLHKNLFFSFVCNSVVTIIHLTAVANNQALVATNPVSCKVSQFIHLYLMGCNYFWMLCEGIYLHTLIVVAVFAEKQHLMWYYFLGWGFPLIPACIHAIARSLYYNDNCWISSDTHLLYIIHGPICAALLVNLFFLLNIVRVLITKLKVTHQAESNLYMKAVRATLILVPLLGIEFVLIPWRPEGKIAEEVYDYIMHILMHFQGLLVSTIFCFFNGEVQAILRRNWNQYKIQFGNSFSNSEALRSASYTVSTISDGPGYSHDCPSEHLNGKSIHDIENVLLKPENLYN
Sequence of Glucocorticoid receptor (Homo sapiens) (P04150 whole entry): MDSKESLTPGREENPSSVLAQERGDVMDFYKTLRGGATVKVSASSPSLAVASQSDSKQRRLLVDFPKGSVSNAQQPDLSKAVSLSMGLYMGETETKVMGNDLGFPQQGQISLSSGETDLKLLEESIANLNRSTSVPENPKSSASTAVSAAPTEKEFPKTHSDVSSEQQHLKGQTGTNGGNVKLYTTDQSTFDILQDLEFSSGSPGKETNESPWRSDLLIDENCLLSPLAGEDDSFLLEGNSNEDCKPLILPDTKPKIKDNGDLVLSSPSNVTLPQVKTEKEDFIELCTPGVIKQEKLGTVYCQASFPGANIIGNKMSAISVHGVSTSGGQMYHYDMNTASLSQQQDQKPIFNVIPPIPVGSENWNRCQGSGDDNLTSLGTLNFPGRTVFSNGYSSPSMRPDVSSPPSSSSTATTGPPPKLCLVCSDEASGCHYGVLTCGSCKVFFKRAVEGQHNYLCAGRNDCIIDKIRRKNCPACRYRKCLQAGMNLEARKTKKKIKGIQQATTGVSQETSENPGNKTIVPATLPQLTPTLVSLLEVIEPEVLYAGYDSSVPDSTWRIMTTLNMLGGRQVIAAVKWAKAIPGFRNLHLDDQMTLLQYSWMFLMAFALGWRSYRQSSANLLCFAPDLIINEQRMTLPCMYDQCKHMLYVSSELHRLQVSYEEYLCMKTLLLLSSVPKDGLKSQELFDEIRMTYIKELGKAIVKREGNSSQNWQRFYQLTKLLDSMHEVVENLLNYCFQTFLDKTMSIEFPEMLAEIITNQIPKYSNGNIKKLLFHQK
Sequence of D(3) dopamine receptor (Homo sapiens) (P35462 whole entry): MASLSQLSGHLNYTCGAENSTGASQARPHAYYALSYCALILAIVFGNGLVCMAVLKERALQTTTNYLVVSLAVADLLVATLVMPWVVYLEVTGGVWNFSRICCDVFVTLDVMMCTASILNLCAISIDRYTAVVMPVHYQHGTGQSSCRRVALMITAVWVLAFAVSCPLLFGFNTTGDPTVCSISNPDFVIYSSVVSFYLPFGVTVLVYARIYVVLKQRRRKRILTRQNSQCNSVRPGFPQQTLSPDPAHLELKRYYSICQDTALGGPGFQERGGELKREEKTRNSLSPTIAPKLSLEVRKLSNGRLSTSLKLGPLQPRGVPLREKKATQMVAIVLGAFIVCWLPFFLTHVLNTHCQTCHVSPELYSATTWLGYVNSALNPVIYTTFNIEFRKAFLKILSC
Sequence of 5-hydroxytryptamine receptor 3A (Homo sapiens) (P46098 whole entry): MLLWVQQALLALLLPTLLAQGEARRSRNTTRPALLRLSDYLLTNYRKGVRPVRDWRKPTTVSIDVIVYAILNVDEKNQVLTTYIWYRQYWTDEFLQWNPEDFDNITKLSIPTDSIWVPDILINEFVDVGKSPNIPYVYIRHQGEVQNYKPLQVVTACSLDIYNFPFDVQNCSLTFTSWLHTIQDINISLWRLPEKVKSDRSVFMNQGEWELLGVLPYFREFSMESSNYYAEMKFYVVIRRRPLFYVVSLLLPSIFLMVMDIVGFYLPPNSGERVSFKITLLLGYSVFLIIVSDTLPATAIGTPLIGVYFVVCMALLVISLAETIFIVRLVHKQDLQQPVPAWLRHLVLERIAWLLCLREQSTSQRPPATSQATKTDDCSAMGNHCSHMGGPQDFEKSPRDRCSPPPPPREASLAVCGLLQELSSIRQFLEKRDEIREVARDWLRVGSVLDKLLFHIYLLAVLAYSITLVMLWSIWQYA
Sequence of Nociceptin receptor (Homo sapiens) (P41146 whole entry): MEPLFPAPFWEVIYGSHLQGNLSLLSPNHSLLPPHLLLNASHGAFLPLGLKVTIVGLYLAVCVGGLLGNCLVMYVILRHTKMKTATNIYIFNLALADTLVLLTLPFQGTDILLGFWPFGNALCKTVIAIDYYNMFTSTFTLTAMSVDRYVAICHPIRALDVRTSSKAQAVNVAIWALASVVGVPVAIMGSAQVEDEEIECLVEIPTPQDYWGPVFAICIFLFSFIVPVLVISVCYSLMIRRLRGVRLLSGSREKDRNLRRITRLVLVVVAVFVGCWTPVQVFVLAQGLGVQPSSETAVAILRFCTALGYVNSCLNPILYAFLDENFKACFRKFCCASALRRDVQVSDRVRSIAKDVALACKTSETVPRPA
Sequence of Neurotensin receptor type 1 (Homo sapiens) (P30989 whole entry): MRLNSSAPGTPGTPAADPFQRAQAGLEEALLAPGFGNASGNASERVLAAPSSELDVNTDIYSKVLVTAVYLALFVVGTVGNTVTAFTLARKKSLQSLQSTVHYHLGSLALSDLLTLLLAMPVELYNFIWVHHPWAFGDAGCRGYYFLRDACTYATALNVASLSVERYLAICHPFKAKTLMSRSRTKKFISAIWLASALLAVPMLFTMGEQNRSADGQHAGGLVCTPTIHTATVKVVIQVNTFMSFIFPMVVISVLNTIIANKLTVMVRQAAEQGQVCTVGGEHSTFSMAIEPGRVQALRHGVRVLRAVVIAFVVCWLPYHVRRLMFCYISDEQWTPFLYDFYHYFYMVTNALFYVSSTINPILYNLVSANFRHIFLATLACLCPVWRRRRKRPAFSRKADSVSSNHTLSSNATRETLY
Sequence of 5-hydroxytryptamine receptor 6 (Homo sapiens) (P50406 whole entry): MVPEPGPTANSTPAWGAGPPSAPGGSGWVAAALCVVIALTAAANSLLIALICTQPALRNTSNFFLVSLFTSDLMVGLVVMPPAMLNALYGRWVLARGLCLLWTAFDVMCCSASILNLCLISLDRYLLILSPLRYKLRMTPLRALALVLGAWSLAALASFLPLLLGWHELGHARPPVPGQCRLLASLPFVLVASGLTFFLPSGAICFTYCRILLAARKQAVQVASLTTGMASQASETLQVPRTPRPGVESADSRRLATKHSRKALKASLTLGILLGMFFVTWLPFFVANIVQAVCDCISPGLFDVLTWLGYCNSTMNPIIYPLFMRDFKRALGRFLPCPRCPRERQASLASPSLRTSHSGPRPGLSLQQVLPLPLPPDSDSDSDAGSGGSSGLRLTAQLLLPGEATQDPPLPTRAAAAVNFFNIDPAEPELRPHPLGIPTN
Sequence of Neuropeptide Y receptor type 1 (Homo sapiens) (P25929 whole entry): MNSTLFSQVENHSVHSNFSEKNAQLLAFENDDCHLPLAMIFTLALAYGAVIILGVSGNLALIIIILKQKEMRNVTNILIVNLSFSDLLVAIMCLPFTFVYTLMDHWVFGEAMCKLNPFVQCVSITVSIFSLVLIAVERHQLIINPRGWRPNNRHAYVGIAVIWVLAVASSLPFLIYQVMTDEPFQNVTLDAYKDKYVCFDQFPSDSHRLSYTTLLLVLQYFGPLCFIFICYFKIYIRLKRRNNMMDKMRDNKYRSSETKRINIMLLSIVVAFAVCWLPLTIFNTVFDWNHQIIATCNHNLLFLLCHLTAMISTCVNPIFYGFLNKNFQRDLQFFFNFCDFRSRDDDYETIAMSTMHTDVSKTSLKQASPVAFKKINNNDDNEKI
Sequence of Sodium-dependent serotonin transporter (Homo sapiens) (P31645 whole entry, looked up): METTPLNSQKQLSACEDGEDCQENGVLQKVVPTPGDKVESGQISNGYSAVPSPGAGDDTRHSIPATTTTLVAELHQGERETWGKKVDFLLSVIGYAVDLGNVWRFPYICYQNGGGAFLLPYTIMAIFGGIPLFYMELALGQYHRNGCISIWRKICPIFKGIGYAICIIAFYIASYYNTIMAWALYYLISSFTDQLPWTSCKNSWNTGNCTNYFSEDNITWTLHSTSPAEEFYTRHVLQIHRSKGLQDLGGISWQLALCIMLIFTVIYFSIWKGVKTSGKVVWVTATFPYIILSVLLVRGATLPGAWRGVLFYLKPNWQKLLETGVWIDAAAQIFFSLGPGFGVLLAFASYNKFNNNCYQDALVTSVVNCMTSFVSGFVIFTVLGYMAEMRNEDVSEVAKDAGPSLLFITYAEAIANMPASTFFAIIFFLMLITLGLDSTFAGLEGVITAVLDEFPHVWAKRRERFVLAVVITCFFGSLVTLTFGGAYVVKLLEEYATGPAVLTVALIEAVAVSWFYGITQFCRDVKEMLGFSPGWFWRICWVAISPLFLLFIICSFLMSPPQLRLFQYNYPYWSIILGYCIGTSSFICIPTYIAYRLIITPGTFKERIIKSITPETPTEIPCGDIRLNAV
Sequence of P2X purinoceptor 2 (Q9UBL9 whole entry): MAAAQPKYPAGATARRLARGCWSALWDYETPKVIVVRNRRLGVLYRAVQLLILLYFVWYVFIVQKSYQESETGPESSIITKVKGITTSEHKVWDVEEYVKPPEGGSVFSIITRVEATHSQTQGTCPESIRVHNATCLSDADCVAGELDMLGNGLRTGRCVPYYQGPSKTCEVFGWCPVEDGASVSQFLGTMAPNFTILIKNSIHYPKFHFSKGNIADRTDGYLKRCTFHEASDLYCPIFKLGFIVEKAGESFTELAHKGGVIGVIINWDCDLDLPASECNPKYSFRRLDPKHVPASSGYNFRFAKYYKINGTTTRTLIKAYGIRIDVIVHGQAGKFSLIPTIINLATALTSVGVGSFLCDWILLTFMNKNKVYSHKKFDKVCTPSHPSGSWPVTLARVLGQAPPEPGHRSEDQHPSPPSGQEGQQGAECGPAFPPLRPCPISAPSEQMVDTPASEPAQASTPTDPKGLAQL

What does the source list for `Cc1cc(Cl)c(OCCO)cc1NC(=O)C1=CNC(=O)C[C@H]1c1ccc(F)cc1`?
inhibition [1]: < 30%; inhibition [2]: < 30%; inhibition [3]: < 30%; inhibition [4]: < 30%; inhibition [5]: < 30%; inhibition [6]: < 30%; inhibition [7]: < 30%; IC50 (P2X purinoceptor 7 [8]): 0.023 µM; inhibition [9]: < 30%; inhibition [10]: < 30%; inhibition [11]: < 30%; inhibition [12]: < 30%; inhibition (Rattus norvegicus [13]): < 30%; inhibition [14]: < 30%; inhibition [15]: < 30%; PB [16]: Not Active; IC50 (P2X purinoceptor 2): > 10 µM; Drug metabolism (Liver microsome): BLD; IC50 (P2X purinoceptor 4): > 10 µM; inhibition [17]: < 30%; inhibition (Rattus norvegicus [18]): < 30%; IC50 (P2X purinoceptor 7 [19]): > 10 µM; inhibition (Rattus norvegicus [20]): < 30%; inhibition [21]: < 30%; inhibition [22]: < 30%; inhibition [23]: < 30%; inhibition [24]: < 30%; inhibition (Rattus norvegicus [25]): < 30%; bioavailability [26]: 74%
